Reference: ChEMBL document CHEMBL1154066, “Synthesis, physicochemical properties and antimicrobial activity of some new benzimidazole derivatives” (2009)
≈ marks a conversion by molar mass, not a printed value.

How the values were obtained:
Aspergillus niger [1] = assay: Antifungal activity against Aspergillus niger at 300 ug/disk after 7 days by disk diffusion method; type: functional; conditions: 168 h, read-out: IZ
Outline: (§1)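 Disc diffusion on Mueller–Hinton agar seeded with a standardized suspension, following NCCLS. Sterile 6 mm paper discs held 300 µg of test compound, amphotericin B at 10 µg as reference, or DMSO alone as negative control. Plates were incubated at 28 ± 2 °C for 7 days. Inhibition zone diameters (mm) were measured in triplicate and scored as 10–15, 16–21 or 22–28 mm.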

Aspergillus flavus [2] = assay: Antifungal activity against Aspergillus flavus at 300 ug/disk after 7 days by disk diffusion method; type: functional; conditions: 168 h, read-out: IZ; outline: as §1
Bacillus subtilis = assay: Antibacterial activity against Bacillus subtilis MTCC 121 after 20 hrs by two fold dilution method; type: functional; conditions: MTCC 121, 20 h
Outline: (§2)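 Twofold agar dilution in Mueller–Hinton agar. Compounds were dissolved in DMSO and diluted into the medium at final 128–1 µg/mL. The inoculum was 10^4 CFU/plate, and a medium-plus-DMSO plate served as negative control. Plates were incubated at 35 °C for 20 h. MIC was taken as the lowest concentration giving complete growth inhibition. Experiments were run three times.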

Salmonella typhi = assay: Antibacterial activity against Salmonella typhi MTCC 733 after 20 hrs by two fold dilution method; type: functional, Salmonella enterica subsp. enterica serovar Typhi; conditions: Salmonella enterica, MTCC 733, 20 h
Outline: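 Twofold agar dilution in Mueller–Hinton agar. Compounds dissolved in DMSO and diluted into medium to final 128–1 µg/mL; medium with DMSO at the same dilution as negative control. Inoculum 10^4 CFU/plate; incubated 35 °C for 20 h. MIC taken as lowest concentration giving complete growth inhibition, in µg/mL. Ampicillin and ciprofloxacin as references; three independent experiments.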

Staphylococcus aureus = assay: Antibacterial activity against Staphylococcus aureus ATCC 29213 after 20 hrs by two fold dilution method; type: functional; conditions: ATCC 29213, 20 h; outline: as §2
Candida albicans [3] = assay: Antifungal activity against Candida albicans MTCC 1637 at 300 ug/disk after 7 days by disk diffusion method; type: functional; conditions: MTCC 1637, 168 h, read-out: IZ; outline: as §1
Streptococcus mutans = assay: Antibacterial activity against Streptococcus mutans MTCC 890 after 20 hrs by two fold dilution method; type: functional; conditions: MTCC 890, 20 h; outline: as §2
Escherichia coli = assay: Antibacterial activity against Escherichia coli ATCC 25922 after 20 hrs by two fold dilution method; type: functional; conditions: ATCC 25922, 20 h; outline: as §2
Pseudomonas aeruginosa = assay: Antibacterial activity against Pseudomonas aeruginosa MTCC 741 after 20 hrs by two fold dilution method; type: functional; conditions: MTCC 741, 20 h; outline: as §2
Aspergillus niger [4] = assay: Antifungal activity against Aspergillus niger at 10 ug/disk after 7 days by disk diffusion method; type: functional; conditions: 168 h, read-out: IZ
Candida albicans [5] = assay: Antifungal activity against Candida albicans MTCC 1637 at 10 ug/disk after 7 days by disk diffusion method; type: functional; conditions: MTCC 1637, 168 h, read-out: IZ
Aspergillus flavus [6] = assay: Antifungal activity against Aspergillus flavus at 10 ug/disk after 7 days by disk diffusion method; type: functional; conditions: 168 h, read-out: IZ

SMILES | zone of inhibition at 300 µg/disc (Aspergillus niger [1]) [mm] | zone of inhibition at 300 µg/disc (Aspergillus flavus [2]) [mm] | MIC (Bacillus subtilis) [µg/mL] | MIC (Salmonella typhi) [µg/mL] | MIC (Staphylococcus aureus) [µg/mL] | zone of inhibition at 300 µg/disc (Candida albicans [3]) [mm] | MIC (Streptococcus mutans) [µg/mL] | MIC (Escherichia coli) [µg/mL] | MIC (Pseudomonas aeruginosa) [µg/mL] | zone of inhibition at 10 µg/disc (Aspergillus niger [4]) [mm] | zone of inhibition at 10 µg/disc (Candida albicans [5]) [mm] | zone of inhibition at 10 µg/disc (Aspergillus flavus [6]) [mm]
Cc1nnc(Cn2cnc3ccccc32)o1 | 16 | 16 | 16 (≈ 74.7 µM) | 32 (≈ 149 µM) | 16 (≈ 74.7 µM) | 16 | 16 (≈ 74.7 µM) | 16 (≈ 74.7 µM) | > 128 | – | – | –
Clc1ccc(-c2nnc(Cn3cnc4ccccc43)o2)cc1 | – | – | 32 (≈ 103 µM) | – | 32 (≈ 103 µM) | – | 16 (≈ 51.5 µM) | 32 (≈ 103 µM) | – | – | – | –
Cc1nc2ccccc2n1Cc1nnc(CCCl)o1 | 10 | 10 | 8 (≈ 28.9 µM) | 16 (≈ 57.8 µM) | 4 (≈ 14.5 µM) | 16 | 8 (≈ 28.9 µM) | 32 (≈ 116 µM) | – | – | – | –
ClCCc1nnc(Cn2cnc3ccccc32)o1 | 16 | 10 | 16 (≈ 60.9 µM) | 64 (≈ 244 µM) | 16 (≈ 60.9 µM) | 16 | – | – | 32 (≈ 122 µM) | – | – | –
CCc1nnc(Cn2cnc3ccccc32)o1 | < 10 | 10 | 32 (≈ 140 µM) | 64 (≈ 280 µM) | 32 (≈ 140 µM) | 10 | 16 (≈ 70.1 µM) | 16 (≈ 70.1 µM) | > 128 | – | – | –
COc1ccccc1-c1nnc(Cn2cnc3ccccc32)o1 | < 10 | < 10 | 16 (≈ 52.2 µM) | – | 16 (≈ 52.2 µM) | 16 | – | 32 (≈ 104 µM) | > 128 | – | – | –
c1ccc(-c2nnc(Cn3cnc4ccccc43)o2)cc1 | – | – | 16 (≈ 57.9 µM) | > 128 | 16 (≈ 57.9 µM) | – | 32 (≈ 116 µM) | 64 (≈ 232 µM) | – | – | – | –
Cc1nc2ccccc2n1Cc1nnc(CCl)o1 | 16 | 10 | 16 (≈ 60.9 µM) | > 128 | 16 (≈ 60.9 µM) | 10 | 32 (≈ 122 µM) | 16 (≈ 60.9 µM) | – | – | – | –
Cc1nc2ccccc2n1Cc1nnc(-c2ccccc2)o1 | – | – | 8 (≈ 27.6 µM) | 64 (≈ 220 µM) | 8 (≈ 27.6 µM) | – | 8 (≈ 27.6 µM) | 32 (≈ 110 µM) | – | – | – | –
CC1(C)S[C@@H]2[C@H](NC(=O)[C@H](N)c3ccccc3)C(=O)N2[C@H]1C(=O)O [AMPICILLIN] | – | – | 2 (≈ 5.72 µM) | > 128 | 2 (≈ 5.72 µM) | – | 2 (≈ 5.72 µM) | 4 (≈ 11.4 µM) | > 128 | – | – | –
Cc1nc2ccccc2n1Cc1nnc(-c2ccccc2O)o1 | – | – | 16 (≈ 52.2 µM) | 32 (≈ 104 µM) | – | – | 8 (≈ 26.1 µM) | 32 (≈ 104 µM) | – | – | – | –
Clc1ccccc1-c1nnc(Cn2cnc3ccccc32)o1 | – | – | 16 (≈ 51.5 µM) | 32 (≈ 103 µM) | 32 (≈ 103 µM) | – | 16 (≈ 51.5 µM) | > 128 | – | – | – | –
C[C@@H]1[C@H](O)[C@@H](C)/C=C/C=C/C=C/C=C/C=C/C=C/C=C/[C@H](O[C@@H]2O[C@H](C)[C@@H](O)[C@H](N)[C@@H]2O)C[C@@H]2O[C@](O)(C[C@@H](O)C[C@@H](O)[C@H](O)CC[C@@H](O)C[C@@H](O)CC(=O)O[C@H]1C)C[C@H](O)[C@H]2C(=O)O [AMPHOTERICIN B] | – | – | – | – | – | – | – | – | – | 22 | 22 | 22
COc1ccc(-c2nnc(Cn3cnc4ccccc43)o2)cc1 | < 10 | < 10 | 32 (≈ 104 µM) | 32 (≈ 104 µM) | 16 (≈ 52.2 µM) | 16 | 16 (≈ 52.2 µM) | 64 (≈ 209 µM) | 32 (≈ 104 µM) | – | – | –
ClCc1nnc(Cn2cnc3ccccc32)o1 | 10 | 10 | 32 (≈ 129 µM) | 64 (≈ 257 µM) | 16 (≈ 64.3 µM) | 16 | 16 (≈ 64.3 µM) | – | 32 (≈ 129 µM) | – | – | –
CCc1nnc(Cn2c(C)nc3ccccc32)o1 | 10 | 16 | 8 (≈ 33 µM) | 32 (≈ 132 µM) | 4 (≈ 16.5 µM) | 16 | 4 (≈ 16.5 µM) | 32 (≈ 132 µM) | > 128 | – | – | –
Oc1ccccc1-c1nnc(Cn2cnc3ccccc32)o1 | – | – | – | 16 (≈ 54.7 µM) | 32 (≈ 109 µM) | – | – | 64 (≈ 219 µM) | 64 (≈ 219 µM) | – | – | –
Cc1nc2ccccc2n1Cc1nnc(-c2ccccc2Cl)o1 | 16 | 16 | – | 32 (≈ 98.5 µM) | – | 16 | 16 (≈ 49.3 µM) | > 128 | – | – | – | –
COc1ccc(-c2nnc(Cn3c(C)nc4ccccc43)o2)cc1 | 16 | 16 | 8 (≈ 25 µM) | 16 (≈ 49.9 µM) | 2 (≈ 6.24 µM) | 22 | 4 (≈ 12.5 µM) | 16 (≈ 49.9 µM) | 64 (≈ 200 µM) | – | – | –
Cc1nnc(Cn2c(C)nc3ccccc32)o1 | 16 | 16 | 4 (≈ 17.5 µM) | 16 (≈ 70.1 µM) | 4 (≈ 17.5 µM) | 22 | 8 (≈ 35 µM) | 64 (≈ 280 µM) | 64 (≈ 280 µM) | – | – | –
Cc1nc2ccccc2n1Cc1nnc(-c2ccc(O)cc2)o1 | 16 | 16 | 8 (≈ 26.1 µM) | – | 8 (≈ 26.1 µM) | 22 | 4 (≈ 13.1 µM) | > 128 | – | – | – | –
COc1ccccc1-c1nnc(Cn2c(C)nc3ccccc32)o1 | 16 | 16 | 4 (≈ 12.5 µM) | 16 (≈ 49.9 µM) | 8 (≈ 25 µM) | 16 | 8 (≈ 25 µM) | 64 (≈ 200 µM) | 64 (≈ 200 µM) | – | – | –
Cc1nc2ccccc2n1Cc1nnc(-c2ccc(Cl)cc2)o1 | 10 | 22 | 4 (≈ 12.3 µM) | – | 2 (≈ 6.16 µM) | 22 | 4 (≈ 12.3 µM) | > 128 | – | – | – | –
O=C(O)c1cn(C2CC2)c2cc(N3CCNCC3)c(F)cc2c1=O [CIPROFLOXACIN] | – | – | ≤ 1 | – | ≤ 1 | – | – | ≤ 1 | – | – | – | –
Oc1ccc(-c2nnc(Cn3cnc4ccccc43)o2)cc1 | – | – | 16 (≈ 54.7 µM) | – | – | – | 32 (≈ 109 µM) | 32 (≈ 109 µM) | 64 (≈ 219 µM) | – | – | –
